Source: PubChem BioAssay
In the library only some 2.1% were active in any assay of this set; here they are far more common.
INS-1E GSIS act: GLuc luminescence reporter in INS-1E cells, primary screen for activators of glucose-dependent secretion of insulin. INS-1E GLuc reporter insulin secretion, 2-3 h. activation, % at 16.6 µM. 0.61% of 370,000 active. AID 743287, 2014;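 active = lowest replicate activation of at least 40%, so every replicate reaches that level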;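 note: 0% = median of neutral control wells and 100% = median of IBMX positive control wells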
PAX8 inh HTS: inhibitors of PAX8-driven TPO luciferase reporter, primary screen, RMG-I cells, single concentration; SteadyGlo, 24 h; inhibition, % at 12.6 µM; 1.2% of 360,000 active; AID 652154, 2013;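 active = mean replicate inhibition at least 60% with every replicate also reaching 60%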;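 note: luciferase light reporting Pax8 driven TPO promoter activity; plate controls were median of neutral control wells for no effect and mitoxantrone controls for full effect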
PGC1a acetyl inh: inhibitors of PGC1a acetylation signal, primary screen, cell-based, U2OS, AlphaScreen, inhibitor mode. 0.17% of 350,000 active. inhibition, % at 15.6 µM. AlphaScreen anti-acetyl-lysine; with virally co-expressed GCN5 acetyltransferase;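 active = every replicate shows inhibition of at least 40%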;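 note: 0% = neutral control wells and 100% = positive control wells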
Xi reactivation: activators of inactive X chromosome reactivation, primary screen, imaging, XiGFP fibroblasts, GFP high-content imaging, set 2; activation, % at 7.58 µM; AID 743238, 2013; XiGFP mouse fibroblasts, % GFP-positive cells imaging, 3 d; cells co-treated with 5-aza-dC sensitizer; scaled so ellipticine positive control = 100%; 0.055% of 360,000 active;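 active = mean normalized replicate activation at least 10% and every replicate at or above 10%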;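 note: 0% = median of on-plate neutral control wells and 100% = ellipticine 6 µM median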
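System: XiGFP fibroblasts, SV40-immortalized. Medium: DMEM plus 5-aza-dC sensitizer. Doses: single point. Timing: 3 d treatment, 15 min room-temperature fixation. Control set: ellipticine 6 µM.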
MLL AF4-AF9 inh: inhibitors of AF4 peptide binding to AF9, primary screen, biochemical, AlphaScreen, biotin-AF4 peptide, FLAG-AF9, single point | Protein AF-9 (Homo sapiens), P42568 | inhibition, % at 10 µM | 0.47% of 350,000 active | AID 651704, 2012;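 active = every replicate reaching a set inhibition limit, whatever the replicate mean, cut at about 25% in these data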;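 note: 0% = plate neutral control median and 100% = total signal loss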
Target sequence (P42568 whole entry, looked up): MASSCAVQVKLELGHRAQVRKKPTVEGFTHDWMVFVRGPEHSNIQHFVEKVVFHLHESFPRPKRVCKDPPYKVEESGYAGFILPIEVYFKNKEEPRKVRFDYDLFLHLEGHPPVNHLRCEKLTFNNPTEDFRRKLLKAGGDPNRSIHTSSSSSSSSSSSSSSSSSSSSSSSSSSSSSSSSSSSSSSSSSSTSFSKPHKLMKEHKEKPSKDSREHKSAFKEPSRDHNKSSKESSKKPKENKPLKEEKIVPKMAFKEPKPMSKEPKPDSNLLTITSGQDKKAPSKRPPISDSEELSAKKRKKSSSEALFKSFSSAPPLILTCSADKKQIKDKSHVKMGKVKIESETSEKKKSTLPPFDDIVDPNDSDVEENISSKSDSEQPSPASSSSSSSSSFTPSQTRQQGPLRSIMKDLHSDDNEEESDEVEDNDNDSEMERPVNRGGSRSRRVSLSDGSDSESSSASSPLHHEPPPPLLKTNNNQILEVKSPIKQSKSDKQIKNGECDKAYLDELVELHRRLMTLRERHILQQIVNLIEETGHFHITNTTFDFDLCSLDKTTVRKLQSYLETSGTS
EWS-Fli inh: EWS/Fli-driven NR0B1 reporter inhibitors, primary screen, A673 cells, NR0B1 luciferase, luminescence, MLPCN library. AID 651661, 2012. inhibition, % at 12.6 µM. viability-normalised. 0.67% of 350,000 active;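 active = mean inhibition of at least 50% after viability correction, with every replicate also passing that limit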;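 note: firefly luciferase signal divided by Alamar Blue viability fluorescence both relative to DMSO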
Starred values were filed as active, the others as inactive; · = not tested or not shown.

SMILES	INS-1E GSIS act	PAX8 inh HTS	PGC1a acetyl inh	Xi reactivation	MLL AF4-AF9 inh	EWS-Fli inh
COc1cc2c(c(OC)c1OC)-c1ccc(SC)c(=O)cc1C(NC(C)=O)CC2 (stereo not given)	·	82.8*	-4.5	1.1	-3.1	24.8
O=C(Cc1ccccc1)N1CCCCN2[C@H](CO)[C@@H](c3ccc(-c4ccccc4)cc3)[C@@H]2C1	-7.9	-7.0	2.4	-0.1	·	·
O=C(Cc1ccccc1)N1CC2(C1)[C@@H](c1ccccc1)[C@@H](CO)N2Cc1cccc(F)c1	-20.1	14.8	2.9	0.2	3.7	2.1
CCCc1nc2ccc(Br)cc2c(=O)n1-c1ccc([N+](=O)[O-])c(C(F)(F)F)c1	-23.4	93.4*	22.1	0.3	·	·
CN1C2CCC1C(C(=O)O)C(OC(=O)c1ccccc1)C2 (stereo not given)	40.4*	·	-3.0	·	·	-2.5
COC(=O)[C@H]1[C@H](CO)[C@H]2Cn3c(cccc3=O)[C@@H]1N2Cc1nccs1	2.0	-1.1	·	0.2	-0.9	2.2
CCOC(=O)[C@]12Cc3cc(C)ccc3[C@H]1N(CCC(=O)OC)C(=O)c1cc(OC)ccc12	-36.3	4.8	·	-0.1	-0.6	11.2
COC(=O)[C@@H]1[C@@H](CO)[C@@H]2Cn3c(ccc(C4=CCCCC4)c3=O)[C@H]1N2C(=O)Cc1ccccn1	9.6	4.4	·	0.0	0.4	4.4
COc1cc2c(c(OC)c1O)-c1ccc(OC)c(=O)cc1C(NC(=O)C(F)(F)F)CC2 (stereo not given)	-15.4	79.6*	·	0.7	-1.6	36.8
CN1CCc2nc(SCc3ccccc3Br)c(C#N)cc2C1	-9.0	-14.8	·	0.6	2.3	-4.6
COC(=O)C1C2CC[C@@H](CC1OC(=O)c1ccccc1)N2 (stereo not given in full)	·	·	2.2	·	·	·
Cc1ccc(-n2c(C)nc3ccccc3c2=O)cc1C	8.7	13.1	·	-0.1	1.0	-22.6
C=CCN1[C@@H]2CN(C(=O)NC(C)C)C[C@H]1C2c1ccc(Br)cc1 (stereo not given in full)	-0.2	·	·	1.2	·	·
CC(C)CC#Cc1ccc([C@@H]2[C@@H](CO)N3CCCCN(C(=O)Cc4ccccn4)C[C@H]23)cc1	-10.3	1.6	-2.8	0.2	·	-19.3
O=C(Cc1ccncc1)N1CCCCN2[C@H](C1)[C@H](c1ccc(C#Cc3ccccc3F)cc1)[C@@H]2CO	-2.8	77.1*	-4.3	0.2	-6.0	13.8
O=C(O)[C@@H]1[C@@H](CO)[C@@H]2Cn3c(ccc(-c4ccncc4)c3=O)[C@H]1N2C(=O)C1CCCC1	16.2	·	·	-0.1	-12.5	5.5
COc1ccc(CCN)cc1O	4.1	-14.4	-0.6	0.1	-2.3	-2.5
CCNc1nc(Cl)nc(NC(C)C)n1	71.4*	7.1	·	0.9	·	·
CCOC(=O)C1C(OC(=O)c2ccccc2)CC2CCC1N2C (stereo not given)	41.2*	·	24.6	·	·	-2.8
COc1ccc(CC2c3cc(OC)c(OC)cc3CCN2C)cc1O (stereo not given)	43.1*	-13.1	-10.3	-0.1	-0.7	-3.5
COc1ccc(C#Cc2ccc([C@H]3[C@@H](CO)N4CCCCN(C(=O)Cc5ccncc5)C[C@H]34)cc2)cc1	26.9	-13.1	-5.5	-0.1	0.2	·
CCOC(=O)[C@]12Cc3ccccc3[C@H]1N(C)C(=O)c1cc(OC)ccc12	37.6	-10.5	·	0.3	-2.2	3.2
Cc1nc2ccccc2c(=O)n1-c1ccc(Cl)c(Cl)c1	40.2*	-6.1	-1.0	0.0	2.0	-141.2
Cc1ccnc(NC(=O)CCCc2ccc(N(CCCl)CCCl)cc2)n1	7.8	6.9	·	0.1	25.7*	-12.2
O=C(Cc1ccccc1)N1CCCCN2[C@H](C1)[C@@H](c1ccc(C#Cc3ccccc3)cc1)[C@@H]2CO	-6.5	15.1	-17.9	-0.1	-3.8	·
SMILES	INS-1E GSIS act	PAX8 inh HTS	PGC1a acetyl inh	Xi reactivation	MLL AF4-AF9 inh	EWS-Fli inh
CCOC(=O)[C@]12Cc3cc(OC)ccc3[C@H]1N(C1CCCCC1)C(=O)c1cc(OC)ccc12	325.1*	44.1	·	0.0	-21.8	19.2
CC(C)CCn1c(=O)c(C(=O)Nc2ccccc2S(N)(=O)=O)c(O)c2ccccc21	·	69.3*	3.4	·	·	·
O=P1(c2ccccc2)Nc2ccccc2N1c1ccccc1 (stereo not given)	-26.3	0.1	13.1	0.4	27.6*	6.6
CCCCn1c(=O)c(C(=O)Nc2ccccc2C)c(O)c2ccccc21	·	·	9.7	·	·	·
COC(=O)[C@H]1[C@H](CO)[C@H]2Cn3c(cccc3=O)[C@@H]1N2C(=O)C1CC1	4.2	·	·	-0.1	1.8	0.1
COc1cc2c(c(OC)c1OC)-c1ccc(C(=O)O)cc1[C@@H](NC(C)=O)CC2	19.9	-2.4	·	0.1	·	-8.1
CCOC(=O)[C@]12Cc3cc(C)ccc3[C@H]1N(C1CCCCC1)C(=O)c1cc(OC)ccc12	1.9	103.6*	·	3.4	-1.1	46.4
COc1ccc(CC2NCC(O)C2OC(C)=O)cc1 (stereo not given)	0.8	·	92.1*	·	0.4	58.8*
COc1c(O)cc2c(c1OC)-c1ccc(OC)c(=O)cc1C(NC(C)=O)CC2 (stereo not given)	13.9	76.9*	-12.2	1.4	-2.1	37.5
COc1ccc(-c2ccc([C@@H]3[C@H]4CN(C(=O)Cc5ccccc5)CCCCN4[C@H]3CO)cc2)cc1	5.1	-3.3	5.4	0.1	-1.7	·
Nc1cc(Cl)c2nonc2c1[N+](=O)[O-]	71.8	76.1*	·	2.0	·	·
COc1ccc(CC(=O)N2CCN(C)CC2)cc1	14.2	·	9.9	·	·	·
O=C(Cc1cccnc1)N1CCCCN2[C@H](C1)[C@H](c1ccc(C#CC3CCCC3)cc1)[C@@H]2CO	0.0	91.9*	-0.8	0.7	1.8	13.9
Cc1ccc(-c2cc(-c3ccccc3)cc(-c3ccccc3)[n+]2-c2ccccc2C(=O)O)cc1	-39.3	77.2*	-19.0	0.0	5.1	20.5
O=[N+]([O-])c1c(Cl)c(Cl)c(Cl)c(Cl)c1Cl	24.8	-3.8	6.8	0.3	-40.2	3.4
O=C(Cc1cccnc1)N1CCCCN2[C@@H](CO)[C@@H](c3ccc(/C=C/c4ccccc4)cc3)[C@@H]2C1	-10.7	6.5	12.6	0.2	8.9	2.5
O=C(Cc1cccnc1)N1CCCCN2[C@@H](CO)[C@@H](c3ccc(C#CC4CCCC4)cc3)[C@@H]2C1	-18.0	-10.3	12.2	0.2	3.1	10.1
O=C(Cc1ccccc1)N1CCCCN2[C@H](C1)[C@H](c1ccc(C#Cc3ccccc3)cc1)[C@@H]2CO	24.0	25.9	6.0	-0.1	-3.2	·
